High-throughput results from PubChem.
Compounds with a hit are over-represented: about 4.9% of the library has one in this group of screens.
NF-kB expr up – activators of NF-kB expression in neurons, primary screen, cell-based, HTS. 1.6% of 190,000 active. AID 1239, 2008. human neuronal cells, NF-kB reporter expression; hits give high values. fold change at 12.5 µM; in the data active = fold change above about 3.3
APP 5'UTR act – activators of APP 5'UTR luciferase reporter, primary screen, SH-SY5Y cells | SH-SY5Y APP 5'UTR luciferase reporter, luminescence; zero percent = DMSO vehicle wells | activation, % at 2 µM | 1% of 190,000 active | AID 1276, 2008;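 active = activation above a set limit, based on mean plus 3 SD of controls, cut at about 140% in these data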
STAT1 activator – STAT1 signaling activators, primary screen, cell-based, HTS, luciferase reporter | NIH 3T3 STAT1-luciferase reporter, IFN-gamma, luminescence; 100% = IFN-gamma alone, no compound | activation (% of control), % at 5.5 µM | 2.6% of 200,000 active | AID 932, 2007;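 active = activation above the screen-wide mean activation plus 3 SD, cut at about 130% in these data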
STAT1 blocker – STAT1 signaling inhibitors, primary screen, cell-based, HTS, luciferase reporter; NIH 3T3 STAT1-luciferase reporter, IFN-gamma, luminescence; 0.35% of 200,000 active; inhibition, % at 5.5 µM;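 active = inhibition above a set limit, the mean inhibition across all tested compounds plus 3 SD, cut at about 34% in these data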
STAT3 activator – IL-6 driven STAT3 reporter potentiators, primary screen, U3A cells, luciferase, luminescence, MLSCN library; AID 871, 2007; 0.91% of 190,000 active; activation (% of control), % at 5.6 µM; IL-6 STAT3-luciferase reporter; 100% = signal with IL-6 EC80 alone;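 active = activation above the screen-wide mean of compound activation plus 3 SD, cut at about 130% in these data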
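system = STAT3-luciferase reporter U3A cells | reagent = IL-6 stimulus at 33 ng/mL final | timing = 1 h compound pre-exposure, 6 h IL-6 stimulation, 37 °C | measured by = luminescence | evaluation = % activation versus median of IL-6-stimulated wells | control set = IL-6-only wells as 100% reference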
STAT3 inh – IL-6 driven STAT3 reporter inhibitors, primary screen, U3A cells, luciferase, luminescence, MLSCN library | IL-6 STAT3-luciferase reporter; host cell line lacks STAT1 | 0.89% of 190,000 active | AID 862, 2007 | inhibition, % at 5.5 µM;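 active = inhibition above the mean inhibition across all screened compounds plus 3 SD, cut at about 44% in these data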
Hits are given with their value.

`Cc1cccc(Nc2nc(-c3ccncc3)cs2)c1` gave NF-kB expr up inactive, APP 5'UTR act inactive, STAT1 activator 130.3, STAT1 blocker inactive, STAT3 activator inactive and STAT3 inh inactive.
`COc1ccc(CCNC(=O)CSc2nnc3ccc(-c4cccnc4)nn23)cc1OC` gave NF-kB expr up inactive, APP 5'UTR act inactive, STAT1 activator inactive, STAT1 blocker inactive, STAT3 activator inactive and STAT3 inh inactive.
Cc1ccc(C)n1-c1ccc(C(=O)NN=C2CCCC2)cc1 was read as NF-kB expr up inactive, APP 5'UTR act inactive, STAT1 activator inactive, STAT1 blocker inactive, STAT3 activator inactive and STAT3 inh inactive.
For CN(C)c1ccc(C(=O)NC2(N3CCC3=O)CCCC2)cc1 the results were NF-kB expr up inactive, APP 5'UTR act inactive, STAT1 activator inactive, STAT1 blocker inactive, STAT3 activator inactive and STAT3 inh inactive.
Screening O=C(N/N=C/c1cccnc1)C1CC1(c1ccccc1)c1ccccc1 (configuration not stated) returned NF-kB expr up inactive, APP 5'UTR act inactive, STAT1 activator inactive, STAT1 blocker inactive, STAT3 activator inactive and STAT3 inh inactive.
Screening O=C(N/N=C/c1ccccn1)c1cccs1 returned NF-kB expr up inactive, APP 5'UTR act inactive, STAT1 activator 131.7, STAT1 blocker inactive, STAT3 activator inactive and STAT3 inh inactive.
Screening O=C(/C=C/c1ccc(Cl)c(Cl)c1)NC1=NCCS1 returned NF-kB expr up inactive, APP 5'UTR act inactive, STAT1 activator 134.4, STAT1 blocker inactive, STAT3 activator inactive and STAT3 inh inactive.
For Fc1ccc2nc3[nH]c4ccccc4c3nc2c1 the results were NF-kB expr up 4.4, APP 5'UTR act 157, STAT1 activator 214, STAT1 blocker inactive, STAT3 activator 135 and STAT3 inh inactive.
`c1ccc(Cn2c(SCc3nc4ccccc4s3)nnc2-c2ccco2)cc1` gave NF-kB expr up inactive, APP 5'UTR act inactive, STAT1 activator inactive, STAT1 blocker inactive, STAT3 activator inactive and STAT3 inh inactive.
CN(CCC#N)CC(=O)Nc1ccc(NC(=O)CN(C)CCC#N)cc1 was read as NF-kB expr up inactive, APP 5'UTR act inactive, STAT1 activator inactive, STAT1 blocker inactive, STAT3 activator inactive and STAT3 inh inactive.
`CCCc1nc2c(=O)n(C)c(=O)nc-2n(C)n1` gave APP 5'UTR act inactive, STAT1 activator inactive, STAT1 blocker 92.5, STAT3 activator inactive and STAT3 inh 94.3.
Screening Cc1occc1C(=O)Nc1ccc2c(c1)OCCO2 returned NF-kB expr up inactive, APP 5'UTR act inactive, STAT1 activator 131, STAT1 blocker inactive, STAT3 activator inactive and STAT3 inh inactive.
O=C(C1CC(c2ccc(F)cc2)=NO1)N1CCN(c2ccccc2)CC1 (configuration not stated) was read as NF-kB expr up inactive, APP 5'UTR act inactive, STAT1 activator inactive, STAT1 blocker inactive, STAT3 activator inactive and STAT3 inh inactive.
Cn1c(CN2CCCCC2)nc2cc(NC(=O)c3ccccc3)ccc21 was read as NF-kB expr up inactive, APP 5'UTR act inactive, STAT1 activator inactive, STAT1 blocker inactive, STAT3 activator inactive and STAT3 inh inactive.
For O=C(Nc1ccccc1)c1ccc(-c2ccccc2)s1 the results were NF-kB expr up inactive, APP 5'UTR act inactive, STAT1 activator 137, STAT1 blocker inactive, STAT3 activator inactive and STAT3 inh inactive.
`Clc1ccc(/C=C/c2ncc3ccccn23)cc1` gave NF-kB expr up 3.67, APP 5'UTR act inactive, STAT1 activator 144.4, STAT1 blocker inactive, STAT3 activator inactive and STAT3 inh inactive.
For CC(C)(C)N1CSC(=S)N(Cc2ccccc2)C1 the results were NF-kB expr up 4.5, APP 5'UTR act inactive, STAT1 activator inactive, STAT1 blocker inactive, STAT3 activator inactive and STAT3 inh inactive.
Screening O=C(c1cc2cc(Br)ccc2o1)N1CCCCC1 returned NF-kB expr up inactive, APP 5'UTR act inactive, STAT1 activator 134.3, STAT1 blocker inactive, STAT3 activator inactive and STAT3 inh inactive.
`COc1ccc(C(=O)Cc2ccc(F)cc2)c(OC)c1` gave NF-kB expr up inactive, APP 5'UTR act inactive, STAT1 activator 138, STAT1 blocker inactive, STAT3 activator inactive and STAT3 inh inactive.
Screening Cc1cc(C(=O)Nc2ccc3c(c2)OCCO3)c(C)o1 returned NF-kB expr up 4.6, APP 5'UTR act inactive, STAT1 activator 130, STAT1 blocker inactive, STAT3 activator inactive and STAT3 inh inactive.
Cc1ccccc1C(=O)NC(CC(C)C)C(=O)OCc1cc(=O)n2cc(Br)ccc2n1 (configuration not stated) was read as NF-kB expr up 3.5, APP 5'UTR act inactive, STAT1 activator 138, STAT1 blocker inactive, STAT3 activator inactive and STAT3 inh inactive.
Screening O=c1cc(CN2CCc3ccccc3C2)nc2sccn12 returned NF-kB expr up 3.53, APP 5'UTR act inactive, STAT1 activator inactive, STAT1 blocker inactive, STAT3 activator inactive and STAT3 inh inactive.
Cc1ccc(NC(=O)c2oc3ccccc3c2NC(=O)C2CCCO2)cc1C (configuration not stated) was read as APP 5'UTR act 176.2, STAT1 activator inactive, STAT1 blocker inactive, STAT3 activator inactive and STAT3 inh inactive.
`CCCn1c2ccccc2c2nnc(SCC(=O)OC)nc21` gave NF-kB expr up inactive, APP 5'UTR act inactive, STAT1 activator inactive, STAT1 blocker inactive, STAT3 activator inactive and STAT3 inh inactive.
For CCCCc1nnc(NC(=O)C=C(C)C)s1 the results were NF-kB expr up inactive, APP 5'UTR act inactive, STAT1 activator inactive, STAT1 blocker inactive, STAT3 activator inactive and STAT3 inh inactive.
Screening COc1ccc(/C=N/NC(=O)c2nonc2C)cc1 returned NF-kB expr up inactive, APP 5'UTR act inactive, STAT1 activator 129, STAT1 blocker inactive, STAT3 activator inactive and STAT3 inh inactive.
`CC1CCN(c2ccccc2NC(=O)c2ccc(C#N)cc2F)CC1` gave NF-kB expr up inactive, APP 5'UTR act inactive, STAT1 activator inactive, STAT1 blocker inactive, STAT3 activator inactive and STAT3 inh inactive.
Screening Cn1cc(CN2CCC(CO)CC2)c(-c2ccc(Oc3ccccc3)cc2)n1 returned NF-kB expr up inactive, APP 5'UTR act inactive, STAT1 activator inactive, STAT1 blocker inactive, STAT3 activator inactive and STAT3 inh inactive.
Screening N#C/C(=C/c1ccc(Br)s1)C(=O)NCCc1c[nH]c2ccccc12 returned NF-kB expr up inactive, APP 5'UTR act inactive, STAT1 activator inactive, STAT1 blocker inactive, STAT3 activator inactive and STAT3 inh inactive.
Cc1nc2ccccn2c1-c1csc(Nc2cccc(O)c2)n1 was read as NF-kB expr up inactive, APP 5'UTR act inactive, STAT1 activator inactive, STAT1 blocker inactive, STAT3 activator inactive and STAT3 inh inactive.
For COc1ccc(-c2noc(-c3ccccc3C(=O)Nc3cccc(OC)c3)n2)cc1 the results were NF-kB expr up inactive, APP 5'UTR act inactive, STAT1 activator inactive, STAT1 blocker inactive, STAT3 activator inactive and STAT3 inh inactive.
